Measured values reported in ChEMBL document CHEMBL1821600, “Synthesis and antiviral evaluation of α-L-2'-deoxythreofuranosyl nucleosides” (Eur J Med Chem, 2011).
Converted amounts (≈) assume the structure as drawn. The source made the active and inactive calls. The rule behind the calls is not given here.

Experiments:
HEL = experiment: Cytotoxicity against human HEL cells at 100 ug/ml; type: cell-based
Human betaherpesvirus 5 = experiment: Antiviral activity against Human cytomegalovirus infected in human HEL cells assessed as inhibition of virus-induced cytopathicity upto 200 uM administered after 1 hr virus adsorption period; type: functional, organism-based
[1] = tested on: Respiratory syncytial virus; experiment: Antiviral activity against Respiratory syncytial virus infected in HeLa cells assessed as inhibition of virus-induced cytopathicity upto 200 uM administered after 1 hr virus adsorption period; type: functional, organism-based
How it was run: (§1)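 Confluent cell monolayers (HEL for HSV-1 and HSV-2; Vero for parainfluenza-3, reovirus-1, Sindbis and Punta Toro; HeLa for Coxsackie B4 and RSV) in 96-well plates were inoculated with 100 CCID50 of virus. After 1 h adsorption, unbound virus was removed. Cells were then kept with compound at 200, 40, 8… μM. Cytopathicity was scored once untreated infected controls reached full CPE.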

[2] = tested on: Human immunodeficiency virus 1; experiment: Antiviral activity against Human immunodeficiency virus 1 3B infected in human CEM cells assessed as inhibition of virus-induced giant cell formation after 4 days by microscopic method; type: functional, organism-based; settings: CCRF-CEM; for EC50: 96 h
How it was run: (§2)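 CEM cells (~3×10^5 cells/cm³) were infected with 100 CCID50/mL of HIV-1(IIIB) or HIV-2(ROD) and seeded into wells containing serial compound dilutions. After 4 days at 37 °C, giant (syncytium) cell formation was scored microscopically.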

Sindbis virus = experiment: Antiviral activity against Sindbis virus infected in Vero cells assessed as inhibition of virus-induced cytopathicity upto 200 uM administered after 1 hr virus adsorption period; type: functional, organism-based; how it was run: as §1
Punta Toro virus = experiment: Antiviral activity against Punta Toro virus infected in Vero cells assessed as inhibition of virus-induced cytopathicity upto 200 uM administered after 1 hr virus adsorption period; type: functional, organism-based; how it was run: as §1
Influenza A virus [3] = experiment: Antiviral activity against influenza A virus H1N1 infected in MDCK cells assessed as inhibition of virus-induced cytopathicity upto 200 uM administered after 1 hr virus adsorption period; type: functional, organism-based
[4] = tested on: Vesicular stomatitis virus; experiment: Antiviral activity against Vesicular stomatitis virus infected in HEL cells assessed as inhibition of virus-induced cytopathicity upto 200 uM administered after 1 hr virus adsorption period; type: functional, organism-based
[5] = Inhibition of Herpes simplex virus type 1 thymidine kinase assessed as inhibition of [methyl-3H]dThd phosphorylation after 30 mins by scintillation counting; set-up: species or system Human alphaherpesvirus 1
How it was run: (§3)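 Recombinant enzyme (TK-1, TK-2, HSV-1 TK, VZV TK or Drosophila dNK) was used in 50 mM Tris/HCl pH 8.0 with 2.5 mM MgCl2, 10 mM DTT, 0.5 mM CHAPS, 3 mg/mL BSA, 2.5 mM ATP and 1 µM [methyl-3H]dThd. Compound was added as 5-fold dilutions, and reactions ran 30 min at 37 °C, still linear. Mixtures were spotted on DE-81 disks, washed in ammonium formate, water and ethanol, then scintillation counted. IC50 was determined.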

[6] = tested on: Mammalian orthoreovirus 1; experiment: Antiviral activity against Reovirus 1 infected in Vero cells assessed as inhibition of virus-induced cytopathicity upto 200 uM administered after 1 hr virus adsorption period; type: functional, organism-based; how it was run: as §1
Human alphaherpesvirus 3 = experiment: Antiviral activity against Varicella Zoster Virus infected in human HEL cells assessed as inhibition of virus-induced cytopathicity upto 200 uM administered after 1 hr virus adsorption period; type: functional, organism-based
HeLa = experiment: Cytotoxicity against human HeLa cells at 100 ug/ml; type: cell-based
[7] = Non-competitive inhibition of Herpes simplex virus type 1 thymidine kinase assessed as inhibition of [methyl-3H]dThd phosphorylation by scintillation counting; set-up: species or system Human alphaherpesvirus 1
MDCK = experiment: Cytotoxicity against MDCK cells at 100 ug/ml; type: cell-based, Canis lupus familiaris; settings: dog
Human alphaherpesvirus 2 = experiment: Antiviral activity against Herpes simplex virus type 2 infected in HEL cells assessed as inhibition of virus-induced cytopathicity upto 200 uM administered after 1 hr virus adsorption period; type: functional, organism-based; how it was run: as §1
Feline coronavirus = experiment: Antiviral activity against Feline coronavirus infected in CRFK cells assessed as inhibition of virus-induced cytopathicity upto 200 uM administered after 1 hr virus adsorption period; type: functional, organism-based
CCRF-CEM = experiment: Cytotoxicity against human CEM cells at 100 ug/ml; type: cell-based
Vero = experiment: Cytotoxicity against african green monkey Vero cells at 100 ug/ml; type: cell-based; settings: chlorocebus sabaeus
Influenza A virus [8] = experiment: Antiviral activity against Influenza A virus H3N2 infected in MDCK cells assessed as inhibition of virus-induced cytopathicity upto 200 uM administered after 1 hr virus adsorption period; type: functional, organism-based
Human alphaherpesvirus 1 [9] = experiment: Antiviral activity against TK-deficient Herpes simplex virus type 1 infected in HEL cells assessed as inhibition of virus-induced cytopathicity upto 200 uM administered after 1 hr virus adsorption period; type: functional, organism-based
Coxsackievirus B4 = experiment: Antiviral activity against Coxsackievirus B4 infected in HeLa cells assessed as inhibition of virus-induced cytopathicity upto 200 uM administered after 1 hr virus adsorption period; type: functional, organism-based; how it was run: as §1
Human respirovirus 3 = experiment: Antiviral activity against Parainfluenza virus 3 infected in Vero cells assessed as inhibition of virus-induced cytopathicity upto 200 uM administered after 1 hr virus adsorption period; type: functional, organism-based; how it was run: as §1
[10] = Inhibition of varicella zoster virus thymidine kinase assessed as inhibition of [methyl-3H]dThd phosphorylation after 30 mins by scintillation counting; set-up: species or system Human alphaherpesvirus 3; how it was run: as §3
[11] = tested on: Human immunodeficiency virus 2; experiment: Antiviral activity against Human immunodeficiency virus type 2 ROD infected in human CEM cells assessed as inhibition of virus-induced giant cell formation after 4 days by microscopic method; type: functional, organism-based; settings: CCRF-CEM; for EC50: Human immunodeficiency virus 2, ISOLATE ROD, 96 h; how it was run: as §2
Deoxynucleoside kinase = target: T1, Deoxynucleoside kinase (Drosophila melanogaster, UniProt Q9XZT6); experiment: Inhibition of Drosophila melanogaster deoxynucleoside kinase assessed as inhibition of [methyl-3H]dThd phosphorylation after 30 mins by scintillation counting; how it was run: as §3
T1 sequence (Q9XZT6 whole entry): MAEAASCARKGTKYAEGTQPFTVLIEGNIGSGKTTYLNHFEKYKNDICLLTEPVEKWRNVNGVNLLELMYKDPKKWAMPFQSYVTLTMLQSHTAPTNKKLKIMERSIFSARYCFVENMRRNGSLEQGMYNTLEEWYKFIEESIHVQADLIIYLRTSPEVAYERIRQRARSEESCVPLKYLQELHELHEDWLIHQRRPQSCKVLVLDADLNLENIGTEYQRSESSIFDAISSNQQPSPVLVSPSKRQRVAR

[12] = target: T2, Thymidine kinase 2, mitochondrial (Homo sapiens, UniProt O00142); experiment: Inhibition of human mitochondrial TK2 assessed as inhibition of [methyl-3H]dThd phosphorylation after 30 mins by scintillation counting; how it was run: as §3
T2 sequence (O00142 whole entry): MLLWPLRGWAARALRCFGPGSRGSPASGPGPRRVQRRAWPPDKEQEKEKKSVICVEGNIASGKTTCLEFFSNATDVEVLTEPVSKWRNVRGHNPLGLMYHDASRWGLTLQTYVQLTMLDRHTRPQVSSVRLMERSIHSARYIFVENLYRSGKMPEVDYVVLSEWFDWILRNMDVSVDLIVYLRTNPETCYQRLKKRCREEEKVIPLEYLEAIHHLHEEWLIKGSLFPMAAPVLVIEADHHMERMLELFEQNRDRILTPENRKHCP

Thymidylate kinase = Thymidylate kinase (Mycobacterium tuberculosis, UniProt P9WKE1); experiment: Inhibition of Mycobacterium tuberculosis Thymidylate kinase
Sequence of Thymidylate kinase (P9WKE1 whole entry): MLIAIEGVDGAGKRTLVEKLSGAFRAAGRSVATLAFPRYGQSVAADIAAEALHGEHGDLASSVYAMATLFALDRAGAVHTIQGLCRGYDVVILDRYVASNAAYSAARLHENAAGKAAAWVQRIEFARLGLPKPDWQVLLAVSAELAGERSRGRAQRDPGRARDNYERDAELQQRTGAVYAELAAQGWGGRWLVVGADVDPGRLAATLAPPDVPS

Influenza B virus = experiment: Antiviral activity against influenza B virus infected in MDCK cells assessed as inhibition of virus-induced cytopathicity upto 200 uM administered after 1 hr virus adsorption period; type: functional, organism-based
Human alphaherpesvirus 1 [13] = experiment: Antiviral activity against Herpes simplex virus type 1 infected in HEL cells assessed as inhibition of virus-induced cytopathicity upto 200 uM administered after 1 hr virus adsorption period; type: functional, organism-based; how it was run: as §1
[14] = Cytotoxicity against CRFK cells at 100 ug/ml; type: cell-based, Felis catus; settings: cat
Vaccinia virus = experiment: Antiviral activity against Vaccinia virus infected in HEL cells assessed as inhibition of virus-induced cytopathicity upto 200 uM administered after 1 hr virus adsorption period; type: functional, organism-based; settings: Orthopoxvirus vaccinia
[15] = target: Thymidine kinase, cytosolic (Homo sapiens, UniProt P04183); experiment: Inhibition of human recombinant cytosolic TK1 assessed as inhibition of [methyl-3H]dThd phosphorylation after 30 mins by scintillation counting; how it was run: as §3
Sequence of Thymidine kinase, cytosolic (P04183 whole entry): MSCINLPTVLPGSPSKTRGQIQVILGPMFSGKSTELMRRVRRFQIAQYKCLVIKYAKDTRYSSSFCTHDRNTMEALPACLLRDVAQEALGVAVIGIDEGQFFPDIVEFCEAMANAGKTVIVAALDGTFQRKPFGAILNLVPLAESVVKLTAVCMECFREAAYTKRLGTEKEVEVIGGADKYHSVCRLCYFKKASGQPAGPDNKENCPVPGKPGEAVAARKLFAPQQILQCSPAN

Row | Structure (SMILES) | Activity (HEL) | inhibition (Human betaherpesvirus 5) | inhibition [1] | inhibition (Sindbis virus) | inhibition (Punta Toro virus) | inhibition (Influenza A virus [3]) | inhibition [4] | inhibition [6] | inhibition (Human alphaherpesvirus 3) | Activity (HeLa) | Activity (MDCK) | inhibition (Human alphaherpesvirus 2) | inhibition (Feline coronavirus) | Activity (CCRF-CEM) | Activity (Vero) | inhibition (Influenza A virus [8]) | inhibition (Coxsackievirus B4) | inhibition (Human respirovirus 3) | inhibition (Influenza B virus) | inhibition (Human alphaherpesvirus 1 [13]) | further results
1 | Cc1cn([C@H]2C[C@@H](O)CO2)c(=O)[nH]c1=O | Non-toxic | inactive | inactive | inactive | inactive | inactive | inactive | inactive | inactive | Non-toxic | Non-toxic | inactive | inactive | Non-toxic | Non-toxic | inactive | inactive | inactive | inactive | inactive | inhibition [2]: inactive; IC50 [5]: 14 mg/L (≈ 66 µM); Ki [7]: 20 µM; inhibition (Human alphaherpesvirus 1 [9]): inactive; IC50 [10]: 26 mg/L (≈ 123 µM); inhibition ([11]; ISOLATE ROD): inactive; IC50 (Deoxynucleoside kinase): ≥ 942 µM; IC50 [12]: 429 µM; Ki (Thymidylate kinase): 18 µM; Activity [14]: Non-toxic; inhibition (Vaccinia virus): inactive
2 | CC(=O)Nc1ccn([C@H]2C[C@@H](O)CO2)c(=O)n1 | Non-toxic | inactive | inactive | inactive | inactive | inactive | inactive | inactive | inactive | Non-toxic | Non-toxic | inactive | inactive | Non-toxic | Non-toxic | inactive | inactive | inactive | inactive | inactive | EC50 [2]: > 100 mg/L; EC50 [11]: > 100 mg/L; Activity [14]: Non-toxic; inhibition (Vaccinia virus): inactive
3 | O=c1ccn([C@H]2C[C@@H](O)CO2)c(=O)[nH]1 | Non-toxic | inactive | inactive | inactive | inactive | inactive | inactive | inactive | inactive | Non-toxic | Non-toxic | inactive | inactive | Non-toxic | Non-toxic | inactive | inactive | inactive | inactive | inactive | EC50 [2]: > 100 mg/L; IC50 [5]: > 200 mg/L; IC50 [10]: > 200 mg/L; EC50 [11]: > 100 mg/L; IC50 (Deoxynucleoside kinase): > 1010 µM; IC50 [12]: 303 µM; Activity [14]: Non-toxic; inhibition (Vaccinia virus): inactive
4 | Nc1ncnc2c1ncn2[C@H]1C[C@@H](O)CO1 | Non-toxic | inactive | inactive | inactive | inactive | inactive | inactive | inactive | inactive | Non-toxic | Non-toxic | inactive | inactive | Non-toxic | Non-toxic | inactive | inactive | inactive | inactive | inactive | EC50 [2]: > 100 mg/L; IC50 [15]: > 904 µM; IC50 [5]: > 200 mg/L; IC50 [10]: > 200 mg/L; EC50 [11]: > 100 mg/L; IC50 (Deoxynucleoside kinase): > 904 µM; IC50 [12]: > 904 µM; Activity [14]: Non-toxic; inhibition (Vaccinia virus): inactive
5 | Nc1ccn([C@H]2C[C@@H](O)CO2)c(=O)n1 | Non-toxic | inactive | inactive | inactive | inactive | inactive | inactive | inactive | inactive | Non-toxic | Non-toxic | inactive | inactive | Non-toxic | Non-toxic | inactive | inactive | inactive | inactive | inactive | EC50 [2]: > 100 mg/L; IC50 [15]: 1010 µM; IC50 [5]: > 200 mg/L; IC50 [10]: > 200 mg/L; EC50 [11]: > 100 mg/L; IC50 (Deoxynucleoside kinase): > 1010 µM; IC50 [12]: > 1010 µM; Activity [14]: Non-toxic; inhibition (Vaccinia virus): inactive
